Assay outcomes (PubChem BioAssay)
GSK3B inh: blocks human GSK3beta kinase activity; activity score (negative = inhibition), % at 10 µM; P49841; GST-GSK3beta kinase, ADP-Glo luminescence, 60 min; hits give low values; 300,000 tested, 0.038% active;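 active = more than half of replicate wells score below -50%, meaning over 50% inhibition versus plate controls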;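 note: 0% = median DMSO wells and -100% = median GW8510 positive control wells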
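Test system: GST-tagged human GSK3beta kinase, cell-free; evaluation: activity score scaled between in-plate DMSO and GW8510 controls; measured by: ADP-Glo luminescence; incubation: 60 min reaction, RT; benchmarks: DMSO and 20 µM GW8510; reagent: peptide substrate plus 25 µM ATP (final); medium: Tris/MgCl2 kinase buffer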
STK33 kinase inh: inhibitors of human STK33 kinase; purified STK33, MBP phosphorylation, ADP-Glo luminescence; inhibition, % at 10 µM; 320,000 tested, 0.073% active; AID 2661;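 active = inhibition at or above 25%, using the most active replicate where run in duplicate; inactive = inhibition below 25%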
GSK3A inh: human GSK-3 alpha kinase inhibition; inhibition, % at 10 µM; P49840; 320,000 tested, 0.1% active; ADP-Glo luminescence, 60 min;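 active = more than half of replicates show inhibition above 20%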;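 note: GST-tagged GSK-3 alpha with peptide substrate and 25 µM ATP; 0% = DMSO neutral wells and 100% = GW8510 positive control wells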
INS-1E GSIS act: GLuc luminescence reporter in INS-1E cells, primary screen for activators of glucose-dependent secretion of insulin. INS-1E GLuc reporter insulin secretion, 2-3 h. activation, % at 16.6 µM. 370,000 tested, 0.61% active;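 active = lowest replicate activation of at least 40%, so every replicate reaches that level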;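 note: 0% = median of neutral control wells and 100% = median of IBMX positive control wells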
Env fusion inh: blocks HIV Env-driven cell-cell fusion. AID 651610. HeLa-JRFL Env/CEM21 cell fusion, luciferase. 360,000 tested, 1.1% active. inhibition, % at 12.3 µM;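 active = mean replicate inhibition score of at least 50 and every replicate individually at or above 50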;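 note: 0% = plate neutral controls and 100% = maraviroc near 300 nM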
CDK5 p35 inh: inhibitors of human CDK5/p35 kinase; Q00535+Q15078; Recombinant CDK5/p35, ADP-Glo luminescence, 60 min; inhibition, % at 10 µM; 330,000 tested, 0.01% active;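 active = highest replicate inhibition of at least 50% and at least 75% of replicates reaching 50%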;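 note: plate controls were DMSO neutral control for no effect and GW8510 at 10 µM for full effect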
Target sequence (Q00535 whole entry, looked up): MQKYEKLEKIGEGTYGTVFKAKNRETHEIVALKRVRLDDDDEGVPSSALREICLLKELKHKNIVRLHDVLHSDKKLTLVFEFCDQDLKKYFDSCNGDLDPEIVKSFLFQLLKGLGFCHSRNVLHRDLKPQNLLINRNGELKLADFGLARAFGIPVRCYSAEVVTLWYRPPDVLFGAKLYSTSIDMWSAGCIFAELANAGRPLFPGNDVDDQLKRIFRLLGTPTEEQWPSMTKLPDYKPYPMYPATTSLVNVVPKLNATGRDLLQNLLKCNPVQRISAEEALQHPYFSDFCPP
Target sequence (Q15078 whole entry, looked up): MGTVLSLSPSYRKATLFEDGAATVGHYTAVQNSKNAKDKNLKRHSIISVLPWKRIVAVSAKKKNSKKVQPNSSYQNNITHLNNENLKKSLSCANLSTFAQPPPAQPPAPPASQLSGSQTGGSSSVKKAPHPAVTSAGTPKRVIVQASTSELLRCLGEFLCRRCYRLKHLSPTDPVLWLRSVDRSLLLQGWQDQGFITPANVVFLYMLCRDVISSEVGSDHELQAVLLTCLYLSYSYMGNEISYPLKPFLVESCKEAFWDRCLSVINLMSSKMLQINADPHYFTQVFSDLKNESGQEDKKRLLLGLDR
The depositor's hits bear a star; [ ] = remark or other dose. The list is not random: actives were taken first. Their share in the collection is about 1.4%.

Screening CO[C@@H]1CN(C)C(=O)c2cc(NC(=O)NC(C)C)ccc2OC[C@@H](C)N(Cc2cncnc2)C[C@@H]1C returned INS-1E GSIS act 8.2 and Env fusion inh -9.6[16.7 µM].
CSc1nc(SCC(=O)NCC2CCCO2)c2c3c(sc2n1)CN(C)CC3 (configuration not stated) was read as GSK3B inh -29.2, STK33 kinase inh 2.4, GSK3A inh 57.5* and Env fusion inh 3.5.
For CC(C)COc1cccc(C(=O)Nc2ccc(S(=O)(=O)N3CCOCC3)cc2)c1 the results were GSK3B inh 0.6, STK33 kinase inh -0.3, GSK3A inh 0.6, INS-1E GSIS act -19.2, Env fusion inh 24.6 and CDK5 p35 inh 1.8.
O=C(OC[C@H]1O[C@@H](OC(=O)c2cc(O)c(O)c(OC(=O)c3cc(O)c(O)c(O)c3)c2)[C@H](OC(=O)c2cc(O)c(O)c(OC(=O)c3cc(O)c(O)c(O)c3)c2)[C@@H](OC(=O)c2cc(O)c(O)c(OC(=O)c3cc(O)c(O)c(O)c3)c2)[C@@H]1OC(=O)c1cc(O)c(O)c(OC(=O)c2cc(O)c(O)c(O)c2)c1)c1cc(O)c(O)c(OC(=O)c2cc(O)c(O)c(O)c2)c1 was read as STK33 kinase inh 28.4* and GSK3A inh 91.2*.
Screening COc1ccc(CNC(=O)CCS(=O)(=O)Cc2ccc(C)cc2)c(OC)c1 returned GSK3B inh 0.2, STK33 kinase inh -0.3, GSK3A inh -2.6, INS-1E GSIS act 25.7, Env fusion inh 24.6 and CDK5 p35 inh -2.8.
`C[C@@H]1CN([C@@H](C)CO)C(=O)c2cc(NC(=O)Nc3ccc(C(F)(F)F)cc3)ccc2O[C@@H](C)CCCCO[C@H]1CN(C)Cc1ccc(C(F)(F)F)cc1` gave INS-1E GSIS act 21.0 and Env fusion inh 42.3[16.7 µM].
Screening Cn1nc(C(C)(C)C)cc1C(=O)NCc1ccc(N2CCCC2=O)cc1 returned GSK3B inh -5.6, STK33 kinase inh -0.4, GSK3A inh 4.9, INS-1E GSIS act -27.9, Env fusion inh 64.1* and CDK5 p35 inh 0.3.
Cc1ccccc1S(=O)(=O)NC(=O)C1(C)CCN1C(=O)C1(c2ccc(Cl)cc2)CCC1 (configuration not stated) was read as INS-1E GSIS act 28.3 and Env fusion inh -2.6.
Screening O=C(CCn1c(=O)c2sccc2n(CC(=O)NCc2ccco2)c1=O)NCc1ccccc1 returned GSK3B inh -0.8, STK33 kinase inh -0.1, GSK3A inh -2.7, INS-1E GSIS act 20.2, Env fusion inh -31.9 and CDK5 p35 inh -1.7.
Screening O=C(C[C@H]1C[C@@H]2c3cc(NC(=O)C4CCC4)ccc3O[C@@H]2[C@@H](CO)O1)NCc1ccc2c(c1)OCO2 returned INS-1E GSIS act -10.8 and Env fusion inh 85.8*[16.7 µM].
COC(=O)c1cc(S(=O)(=O)NCC2CCN(Cc3cc(C)ccc3C)CC2)c[nH]1 was read as GSK3B inh 6.0, STK33 kinase inh -0.2, GSK3A inh -0.4, INS-1E GSIS act 54.5*, Env fusion inh 0.1 and CDK5 p35 inh 2.1.
O=C(C[C@H]1C[C@@H]2c3cc(NC(=O)c4cccnc4)ccc3O[C@@H]2[C@@H](CO)O1)NC1CCCCC1 was read as INS-1E GSIS act -9.6 and Env fusion inh 2.2[16.7 µM].
For CCOc1ccc(OCc2cccc(C(=O)N3CCOCC3)c2)cc1 the results were GSK3B inh 1.0, STK33 kinase inh -0.7, GSK3A inh -2.5, Env fusion inh 83.5* and CDK5 p35 inh -1.2.
CC(O)c1nc2ccccc2n1C1CCCCC1 (configuration not stated) was read as GSK3B inh -0.5, STK33 kinase inh -2.6, GSK3A inh -1.3, INS-1E GSIS act 63.1* and CDK5 p35 inh -0.1.
C[C@@H]1CCCCO[C@@H](CN(C)S(=O)(=O)c2cn(C)cn2)[C@@H](C)CN([C@@H](C)CO)C(=O)c2cc(NC(=O)Nc3ccccc3)ccc2O1 was read as INS-1E GSIS act 39.6 and Env fusion inh -31.4[16.7 µM].
Screening CO[C@H]1CN(C)C(=O)c2ccc(NC(C)=O)cc2OC[C@@H](C)N(C(=O)C2CCOCC2)C[C@@H]1C returned INS-1E GSIS act 15.7.
C/C(=N\NC(=O)CO/N=C(\C)c1cccs1)c1ccc(N)cc1 was read as GSK3B inh 0.1, STK33 kinase inh 1.1, GSK3A inh 8.8, INS-1E GSIS act 45.8*, Env fusion inh 6.7 and CDK5 p35 inh -0.4.
`COc1cccc(S(=O)(=O)Nc2ccc3c(c2)[C@@H]2C[C@H](CC(=O)N4CCCCC4)O[C@@H](CO)[C@@H]2O3)c1` gave INS-1E GSIS act 3.2 and Env fusion inh 16.6[16.7 µM].
For CN(C)C=NC(=O)c1ccc(N2CCN(c3ncc(C(F)(F)F)cc3Cl)CC2)cc1 the results were GSK3B inh -1.0, STK33 kinase inh -0.5, GSK3A inh -0.9, INS-1E GSIS act 72.2* and CDK5 p35 inh 0.3.
`O=C(CS(=O)(=O)c1cn(CC(=O)N2CCOCC2)c2ccccc12)Nc1ccccc1` gave GSK3B inh -1.7, STK33 kinase inh -0.8, GSK3A inh -1.2, INS-1E GSIS act 40.2*, Env fusion inh -70.1 and CDK5 p35 inh -1.3.
For CCCCN(Cc1ccccc1)S(=O)(=O)c1cc(Br)cc2c1N(C(C)=O)C(C)C2 (configuration not stated) the results were GSK3B inh 3.3, STK33 kinase inh -2.9, GSK3A inh 0.6, Env fusion inh 63.1* and CDK5 p35 inh -1.2.
For CSc1nnc(NC(=O)c2nc(S(=O)(=O)Cc3cccc(C)c3)ncc2Cl)s1 the results were GSK3B inh -2.1, STK33 kinase inh -1.7, GSK3A inh -6.1, INS-1E GSIS act -1.6, Env fusion inh 89.3* and CDK5 p35 inh -2.3.
For C[C@@H]1CN([C@@H](C)CO)S(=O)(=O)c2ccc(-c3ccccc3)cc2O[C@H]1CN(C)Cc1ccccc1 the results were INS-1E GSIS act -12.8 and Env fusion inh 55.2*[16.7 µM].
For COc1ccc(S(=O)(=O)Nc2ccc3c(c2)C(=O)N([C@H](C)CO)C[C@@H](C)[C@H](CN(C)Cc2ccc(C(=O)O)cc2)O3)cc1 the results were INS-1E GSIS act 19.2 and Env fusion inh 5.1[16.7 µM].
O=C(NCc1ccccc1)[C@@H]1[C@@H](CO)[C@@H]2Cn3c(ccc(-c4cccnc4)c3=O)[C@@H]2N1Cc1cocn1 was read as INS-1E GSIS act 3.8 and Env fusion inh 4.6[16.7 µM].
`CCCNC(=O)[C@@H]1[C@@H](CO)[C@@H]2Cn3c(ccc(-c4ccccc4)c3=O)[C@H]1N2C(=O)CC` gave INS-1E GSIS act 0.0.
O=C(O)CCCc1ccc2c(c1)CCc1ccccc1-2 was read as GSK3B inh -16.4, STK33 kinase inh 0.1, INS-1E GSIS act 12.1, Env fusion inh 62.7* and CDK5 p35 inh 0.1.
Cc1[nH]nc2c1C(c1cccs1)C1=C(CCCC1=O)N2 (configuration not stated) was read as GSK3B inh -50.4*, STK33 kinase inh 8.2, GSK3A inh 70.4*, INS-1E GSIS act 7.6, Env fusion inh -9.6 and CDK5 p35 inh 4.5.
Cn1cccc1C(=O)OCC(=O)NCCc1ccc(S(N)(=O)=O)cc1 was read as STK33 kinase inh -1.3, GSK3A inh -3.5, INS-1E GSIS act 3.9, Env fusion inh 71.8* and CDK5 p35 inh 1.3.
Screening O=C(Cc1ccncc1)NCC[C@H]1CC[C@H](NC(=O)Nc2ccc(Cl)cc2)[C@H](CO)O1 returned INS-1E GSIS act -9.7 and Env fusion inh -6.1[16.7 µM].
For CO[C@H]1CN(C)C(=O)c2cc(NC(C)=O)ccc2OC[C@@H](C)NC[C@@H]1C the results were INS-1E GSIS act 4.7 and Env fusion inh 11.2[16.7 µM].
